From ChEMBL document CHEMBL1123816, “Synthesis and antidepressant properties of novel 2-substituted 4,5-dihydro-1H-imidazole derivatives” (J Med Chem, 1987)
The source made the active and inactive calls. The rule behind the calls is not given here.

Columns and labels:
[1] = molecular target: T1, Adrenergic receptor alpha-2 (Rattus norvegicus, UniProt P22086+P19328+P22909); assay: Ability to displace [3H]clonidine from alpha-2 adrenergic receptor in rat brain homogenates in vitro; format: tissue-based
T1 sequence (P22086 whole entry): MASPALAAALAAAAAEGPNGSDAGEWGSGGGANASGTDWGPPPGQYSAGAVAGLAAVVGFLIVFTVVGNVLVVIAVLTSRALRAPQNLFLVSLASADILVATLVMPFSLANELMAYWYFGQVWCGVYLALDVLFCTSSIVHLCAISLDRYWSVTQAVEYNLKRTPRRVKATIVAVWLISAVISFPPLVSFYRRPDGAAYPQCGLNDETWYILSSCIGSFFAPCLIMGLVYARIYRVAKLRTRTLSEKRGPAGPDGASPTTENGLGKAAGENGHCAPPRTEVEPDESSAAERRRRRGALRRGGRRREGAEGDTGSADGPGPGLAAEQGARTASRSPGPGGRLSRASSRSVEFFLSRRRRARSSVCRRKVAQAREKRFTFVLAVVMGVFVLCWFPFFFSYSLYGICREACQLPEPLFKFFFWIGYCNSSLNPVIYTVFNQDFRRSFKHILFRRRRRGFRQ
T1 sequence (P19328 whole entry): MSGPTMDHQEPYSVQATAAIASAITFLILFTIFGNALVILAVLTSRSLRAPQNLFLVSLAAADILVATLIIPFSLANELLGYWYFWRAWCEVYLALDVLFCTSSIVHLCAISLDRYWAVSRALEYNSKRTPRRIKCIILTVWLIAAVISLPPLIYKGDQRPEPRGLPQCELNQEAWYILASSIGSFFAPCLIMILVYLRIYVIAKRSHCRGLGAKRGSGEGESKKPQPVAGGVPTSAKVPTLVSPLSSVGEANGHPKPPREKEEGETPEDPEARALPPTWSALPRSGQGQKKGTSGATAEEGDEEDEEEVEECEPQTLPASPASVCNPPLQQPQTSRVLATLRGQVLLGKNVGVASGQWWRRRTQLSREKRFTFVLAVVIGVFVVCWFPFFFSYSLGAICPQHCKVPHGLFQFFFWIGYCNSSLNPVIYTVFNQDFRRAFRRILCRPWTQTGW
T1 sequence (P22909 whole entry): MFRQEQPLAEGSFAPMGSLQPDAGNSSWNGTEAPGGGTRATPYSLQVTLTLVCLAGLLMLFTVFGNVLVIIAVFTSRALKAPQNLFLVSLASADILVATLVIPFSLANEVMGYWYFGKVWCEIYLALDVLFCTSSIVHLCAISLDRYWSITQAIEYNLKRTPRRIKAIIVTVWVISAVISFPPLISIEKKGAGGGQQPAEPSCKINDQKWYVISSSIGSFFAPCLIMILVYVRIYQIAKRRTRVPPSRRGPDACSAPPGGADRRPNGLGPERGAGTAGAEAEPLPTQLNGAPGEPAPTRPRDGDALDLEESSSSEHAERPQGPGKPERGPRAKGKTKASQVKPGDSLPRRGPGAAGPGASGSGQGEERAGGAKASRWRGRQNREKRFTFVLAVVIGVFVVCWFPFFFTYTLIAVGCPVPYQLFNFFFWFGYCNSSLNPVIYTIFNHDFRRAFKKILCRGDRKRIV

[2] = molecular target: T1, Adrenergic receptor alpha-2; assay: In vitro antagonistic activity against alpha-2 adrenergic receptor in isolated electrically stimulated rat vas deferens (clonidine-induced decrease in twitch height); format: functional, tissue-based
[3] = molecular target: T2, Adrenergic receptor alpha-2 (Rattus norvegicus) (UniProt P22086+P19328+P22909); assay: In vitro antagonistic activity against alpha-2 adrenergic receptor in isolated electrically stimulated rat vas deferens (clonidine-induced decrease in twitch height) at 500 uM concentration;IA is Inactive, no antagonism at 500 uM; format: functional
[4] = molecular target: T2, Adrenergic receptor alpha-2 (Rattus norvegicus); assay: In vitro antagonistic activity against alpha-2 adrenergic receptor in isolated electrically stimulated rat vas deferens (clonidine-induced decrease in twitch height)at 500 uM concentration. IA is Inactive, no antagonism at 500 uM; format: functional
[5] = molecular target: T2, Adrenergic receptor alpha-2 (Rattus norvegicus); assay: In vitro antagonistic activity against alpha-2 adrenergic receptor in isolated electrically stimulated rat vas deferens (clonidine-induced decrease in twitch height) at 500 uM concentration.;IA is Inactive, no antagonism at 500 uM; format: functional
Rattus norvegicus [6] = species on record: Rattus norvegicus; assay: Inhibition of [3H]norepinephrine uptake into rat brain synaptosomes in vitro;Values ranges from: 8.6-21; format: functional
Summary of the method: (§1)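 Male Sprague–Dawley rat cerebral cortex (180–240 g) homogenized in 0.32 M sucrose; crude P2 synaptosomes. Preincubated 5 min at 25 °C in modified Krebs–Ringer phosphate with ascorbic acid, EDTA and nialamide. Uptake run 5 min with 0.1 μM final [3H]-5-HT or [3H]NE, stopped by ice-cold saline and filtration. Nonspecific uptake taken at 4 °C. Scintillation counting; IC50 with 95% confidence limits.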

Mus musculus [7] = assay: Effective dose required to antagonise clonidine-induced antinociception(ACA) in mouse by peroral administration;Values ranges from: 0.5-3.8; format: functional; conditions: po
Mus musculus [8] = assay: Effective dose required for inhibition of tetrabenazine-induced ptosis in mouse by peroral administration; format: functional; conditions: po
Summary of the method: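 Swiss Webster mice; test compound in 0.9% NaCl (10 mL/kg) given po 30 min before ip tetrabenazine methanesulfonate (50 mg/kg, in 0.9% NaCl with moderate heating). Ptosis scored subjectively 30 min after tetrabenazine on a 0–4 scale (0 = complete eye closure, 4 = no closure). ED50 with 95% confidence limits from quantal dose–response analysis.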

Rattus norvegicus [9] = species on record: Rattus norvegicus; assay: Inhibition of [3H]5-HT uptake into rat brain synaptosomes in vitro; format: functional; summary of the method: as §1
Rattus norvegicus [10] = assay: Minimum effective dose required for inhibition of serotonin uptake was determined by PCA method in rat by peroral administration; format: functional; conditions: po, read-out: MED
Summary of the method: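 Fasted male Sprague–Dawley rats (160–200 g) given test compound orally in water (10 mL/kg) 15 min before p-chloroamphetamine 3 mg/kg ip. Forebrain taken 3 h later, extracted in acidified butanol then heptane/0.1 N HCl. Serotonin in aqueous phase measured fluorometrically after o-phthalaldehyde condensation (excitation 360 nm). Minimum effective dose reported.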

Rattus norvegicus [11] = species on record: Rattus norvegicus; assay: Inhibition of [3H]dopamine uptake into rat brain synaptosomes in vitro; format: functional
Summary of the method: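 Male Sprague–Dawley rat corpus striatum (180–240 g) homogenized in 0.32 M sucrose; P2 synaptosomes. Preincubated 5 min at 25 °C in modified Krebs–Ringer phosphate with ascorbic acid, EDTA and nialamide. Uptake run 5 min with 0.1 μM final [3H]dopamine, ended by cold saline and GF/B filtration. Nonspecific uptake measured at 4 °C. IC50 with 95% confidence limits.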

Mus musculus [12] = assay: Effective dose required for inhibition of tetrabenazine-induced ptosis in mouse by peroral administration;Values ranges from: 1.8-9.3; format: functional; conditions: po
Rattus norvegicus [13] = species on record: Rattus norvegicus; assay: Inhibition of [3H]5-HT uptake into rat brain synaptosomes in vitro;Values ranges from: 0.14-0.22; format: functional
Summary of the method: (§2)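 Male Sprague–Dawley rat (180–240 g) cortex (NE, 5-HT) or striatum (DA) crude P2 synaptosomes in 0.32 M sucrose. Preincubated 5 min at 25 °C with drug in Krebs–Ringer phosphate containing ascorbate, EDTA, nialamide; 0.1 μM final [3H]amine added for 5 min. Stopped by cold saline and GF/B filtration; nonspecific uptake at 4 °C. IC50 with 95% limits computed.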

Rattus norvegicus [14] = species on record: Rattus norvegicus; assay: Inhibition of [3H]dopamine uptake into rat brain synaptosomes in vitro;Values ranges from: 0.09-0.18; format: functional; summary of the method: as §2
Rattus norvegicus [15] = species on record: Rattus norvegicus; assay: Inhibition of [3H]norepinephrine uptake into rat brain synaptosomes in vitro;Values ranges from: 0.01-0.07; format: functional; summary of the method: as §2
[16] = molecular target: T2, Adrenergic receptor alpha-2 (Rattus norvegicus); assay: In vitro antagonistic activity against alpha-2 adrenergic receptor in isolated electrically stimulated rat vas deferens (clonidine-induced decrease in twitch height) at 500 uM concentration. IA is Inactive, no antagonism at 500 uM; format: functional

Structure (SMILES) | Ki [1] [nM] | pA2 [2] | other results
CC1=C(CC2=NCCN2)Cc2ccccc21.Cl | 6.9 | 7.71 | 
Cl.c1ccc2cc(CC3=NCCN3)ccc2c1 | 48 | 7.67 | 
Cc1c(CC2=NCCN2)ccc2ccccc12.Cl | 6.6 | 7.35 | 
CC(C1=Cc2ccccc2CC1)C1=NCCN1.Cl (centres undefined) | 32 | 7.43 | 
c1ccc2c(c1)OCC(C1=NCCN1)O2 (centres undefined) [IDAZOXAN] |  |  | IC50 (Rattus norvegicus [6]): 13000 nM; ED50 (Mus musculus [7]): 1.3 mg/kg; ED50 (Mus musculus [8]): > 30 mg/kg; IC50 (Rattus norvegicus [9]): > 30000 nM; minimal effective dose (Rattus norvegicus [10]): > 30 mg/kg; IC50 (Rattus norvegicus [11]): > 30000 nM
C[C@@H]1c2ccccc2CC[C@@H]1CC1=NCCN1.Cl | 135 | 7.22 | 
CN(C)CCCN1c2ccccc2CCc2ccccc21 [IMIPRAMINE] |  |  | ED50 (Mus musculus [12]): 4.1 mg/kg; IC50 (Rattus norvegicus [13]): 180 nM; IC50 (Rattus norvegicus [14]): 130 nM; minimal effective dose (Rattus norvegicus [10]): 30 mg/kg; IC50 (Rattus norvegicus [15]): 30 nM
C[C@H]1c2ccccc2CC[C@@H]1CC1=NCCN1.Cl | 401 |  | 
C1=C(CC2=NCCN2)Cc2ccccc21.Cl | 76 | 7.19 | 

Now from value to compound, other results behind:

Ki [1] [nM] | pA2 [2] | Structure (SMILES) | other results
548 |  | CCN1CCN=C1CC1=C(C)c2ccccc2CC1.Cl | pA2 [3]: inactive
88 | 6.92 | CC1=C(Cc2ncc[nH]2)CCc2ccccc21 | 
436 |  | CC1=C(CC2=NCCN2C)CCc2ccccc21.Cl | pA2 [4]: inactive
334 |  | CC1=C(CC2=NCCCN2)CCc2ccccc21.Cl | pA2 [5]: inactive
> 800 |  | CC1=C(CC2=NCC(C)N2)CCc2ccccc21.Cl (centres undefined) | pA2 [16]: inactive
